MrgX1 ag = agonists of human MrgX1 receptor, primary screen, HEK293 cells, Fluo-4 calcium flux; Fluo-4 calcium fluorescence, agonist mode; active compounds read high; Mas-related G-protein coupled receptor member X1 (Homo sapiens), Q96LB2; hit rate 0.44% among 310,000; B-score at 10 µM; AID 588627, 2011;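 active means calcium response B-score plate-corrected fluorescence ratio at least 3 library SD, with starting fluorescence B-score inside 5 SD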
Target sequence (Q96LB2 whole entry, looked up): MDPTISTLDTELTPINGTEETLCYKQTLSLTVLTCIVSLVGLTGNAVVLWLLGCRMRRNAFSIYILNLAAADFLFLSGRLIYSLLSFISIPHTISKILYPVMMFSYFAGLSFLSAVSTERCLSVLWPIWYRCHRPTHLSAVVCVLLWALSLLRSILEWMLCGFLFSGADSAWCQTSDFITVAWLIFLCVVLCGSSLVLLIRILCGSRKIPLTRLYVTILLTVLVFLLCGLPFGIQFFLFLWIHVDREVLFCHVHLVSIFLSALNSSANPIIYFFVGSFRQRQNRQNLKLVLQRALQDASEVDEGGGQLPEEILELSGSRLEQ
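Material – MrgX1-expressing HEK293 cells · Input – 15,000 cells seeded per well · Dosing – compound as first of three additions · Times – overnight seeding, then 1 h dark dye loading · Measured by – kinetic Fluo-4 NW fluorescence of intracellular calcium · Read-out – B-scored fluorescence response ratio · Benchmarks – positive and negative control wells on each plate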
MrgX1 allo act = positive allosteric modulators of MrgX1, primary screen, HEK293 cells, Fluo-4 calcium flux. Mas-related G-protein coupled receptor member X1 (Homo sapiens), Q96LB2. FDSS; active compounds read high. B-score at 10 µM. hit rate 0.63% among 310,000. AID 588675, 2011;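 active means plate-corrected calcium response at least 3 library SD above typical, normal starting fluorescence, not activating the receptor alone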;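 further: compound read alongside a low EC10 to EC30 dose of BAM8-22 agonist; peak minus trough fluorescence over baseline measured at the second addition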
RGS4 block = RGS4 inhibitors, primary screen, cell-based, HEK293 M3R inducible RGS4, calcium flux; hit rate 0.45% among 310,000; Regulator of G-protein signaling 4 (Homo sapiens), P49798; B-score at 10 µM; AID 463165, 2010; Fluo-4 calcium flux; active compounds read high; triggered by carbachol at its EC20;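 active means B-score, a plate-corrected calcium signal, over three deviations above library mean, with baseline fluorescence within five deviations of library mean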;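 further: RGS4 expression induced by doxycycline in cells with stable M3 receptor; B-score is computed from the integrated fluorescence ratio over baseline after carbachol; higher B-score means a larger calcium signal and so more RGS4 inhibition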
RGS4 act = RGS4 potentiators or activators, primary screen, cell-based, HEK293 M3R inducible RGS4, calcium flux; B-score at 10 µM; carbachol calcium flux Fluo4; active compounds read low; hit rate 0.92% among 310,000;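 active means B-score of the integrated calcium signal more than 4 SD below the library mean, with starting fluorescence not abnormally high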;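 further: negative B-score means reduced calcium response which marks RGS4 activation or potentiation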
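test system = M3R-expressing HEK293 line, RGS4 induced by doxycycline | probe or stimulus = carbachol at ECmax as muscarinic agonist stimulus | timing = dye loading 30 min 37 °C, buffer rest 30 min RT | signal = calcium dye Fluo4 fluorescence | evaluation = B score from integrated fluorescence ratio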
MrgX1 antag = antagonists of human MrgX1 receptor, primary screen, HEK293 cells, Fluo-4 calcium flux | Mas-related G-protein coupled receptor member X1 (Homo sapiens), Q96LB2 | BAM8-22 antagonism; active compounds read low | B-score at 10 µM | hit rate 1.3% among 310,000;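 active means calcium-response B-score plate-corrected more than 3 library SD below zero, starting fluorescence within 5 deviations, no agonist response on first addition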;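 further: peak minus trough fluorescence over baseline after final BAM8-22 challenge near maximal dose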
Starred values were filed as active, the others as inactive; i = inactive; . = not tested or not shown. Rows were chosen to be rich in hits. Some 3.5% of all compounds tested hit in one or more screens of this group.

SMILES	MrgX1 ag	MrgX1 allo act	RGS4 block	RGS4 act	MrgX1 antag
OC(CNCCC1C=Nc2ccccc21)Cn1c2ccc(Cl)cc2c2cc(Cl)ccc21 (stereo unspecified)	i	i	7.4*	i	i
CC(C)OCCCNC(=O)C1CC(=O)N(CCc2ccccc2)C1 (stereo unspecified)	i	i	i	i	i
COCCNC(=S)N1CCC(NC(=O)c2ccco2)CC1	i	i	i	i	i
COc1ccc(-c2ccc3oc(-c4ccc(OC)cc4)c(C#CCO)c3c2)cc1	i	i	i	i	i
CC(C)c1ccc(-c2csc(NC(=O)c3cccs3)c2C(=O)O)cc1	i	19*	i	i	-6.8*
C=CC[n+]1c(-c2ccc(Cl)cc2Cl)csc1Nc1ccc(NC(C)=O)cc1	i	i	i	-7*	i
Cn1cc(S(=O)(=O)Nc2ccc3c(c2)OCCO3)cn1	i	i	i	i	i
Cc1oc2c(cc(NS(=O)(=O)c3ccc(C(C)C)cc3)c3ccccc32)c1C(=O)O	i	i	i	-8.6*	i
O=C(O)c1ccc(N/N=C/c2cn(Cc3ccc(F)cc3)c3ccccc23)cc1	i	i	i	i	i
O=C(NCCc1cccc(F)c1)C1CCN(S(=O)(=O)c2ccccc2)CC1	i	i	i	i	i
CN1CCN(CCCNC(=O)c2ccc(/C=C3/Sc4ccccc4N(Cc4cccc(Cl)c4)C3=O)cc2)CC1	.	.	i	-7.7*	.
O=C1C2C3C=CC(C2C(=O)N1C1CCCCC1)C1C2C(=O)N(C4CCCCC4)C(=O)C2C31 (stereo unspecified)	i	i	i	i	i
CCS(=O)(=O)C1=NSC2=NC(=O)/C(=C\c3ccc(OC(=O)c4ccco4)cc3)C(=N)N21	i	19*	i	i	i
COc1ccccc1N1CCN(CCC(=O)Nc2ccc(F)cc2)CC1	i	i	i	i	i
CCOc1ccc(CCNC(=O)c2ccc3c(=O)[nH]c4c(C(=O)NC(C)C)sc(=S)n4c3c2)cc1	i	i	i	i	-9.2*
COc1ccc(-n2nc(C(=O)NCC(=O)NCCC3=CCCCC3)c3ccccc3c2=O)cc1	i	i	i	i	i
COc1cccc(NC(=O)C2CCC(CNS(=O)(=O)c3cccc4cccnc34)CC2)c1 (stereo unspecified)	i	i	i	i	i
CCCCC1(C)OC(=O)C(=Cc2ccc(N(CC)CC)cc2)C(=O)O1 (stereo unspecified)	44*	i	i	i	i
O=C(CCCN1C(=O)/C(=C\c2cccs2)SC1=S)Nc1cccnc1	i	i	i	i	i
O=C(CCCCCCCCC(=O)N/N=C/c1ccco1)N/N=C/c1ccco1	i	i	i	i	-5.7*
N#C/C(=C(/O)COc1ccccc1)c1nc2ccccc2s1	i	i	i	i	i
COc1ccc(-c2nn(-c3ccccc3)cc2/C=C/C(=O)O)cc1[N+](=O)[O-]	i	9.2*	i	i	i
O=C(CC(=O)c1cc(Cl)ccc1O)c1ccccc1	i	i	i	i	-5*
O=C(O)c1cccc(CN2C(=O)S/C(=C/c3ccccc3[N+](=O)[O-])C2=O)c1	i	11*	i	i	i
N/C(Cn1cncn1)=N\NC(=O)c1ccc(Cl)cc1Cl	i	i	i	i	-4.5*
O=C(NC(=S)Nc1ccccc1N1CCCCC1)c1ccc(F)cc1Cl	i	i	i	-7*	i
COc1cc(NC(=O)c2cccs2)c(C(=O)OCC(=O)NC(=O)NCc2ccccc2)cc1OC	i	i	i	i	i
